In series [1] the target is PSMA expressed on LNCaP cells (Homo sapiens, UniProt Q04609). Put plainly: competitive cell-binding assay with PSMA-positive LNCaP cells.
Series [2] in a line: biodistribution analysis in LNCaP tumor-bearing mice. In kind it is in vivo, NMRI nu/nu mice. The conditions noted are these: high molar activity, approximately 10 MBq. In short, it runs like this: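 Mice bearing LNCaP tumours (100–500 mm3) were injected with approximately 10 MBq of the 68Ga-labelled test compound, giving groups at high molar activity (low peptide amount) and low molar activity (high peptide amount). Organ distribution was determined in three mice per condition. Labelling was done at pH 4.2, 98°C, for 10 min in HEPES.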

Results on two molecules are retold here after article PMC6791425 (Oncoimmunology, 2019).

The structures appear in SMILES notation.

The term IC50 denotes the concentration needed to halve the response being measured. A higher IC50 goes with weaker potency.

Sequence of PSMA expressed on LNCaP cells (Q04609 whole entry): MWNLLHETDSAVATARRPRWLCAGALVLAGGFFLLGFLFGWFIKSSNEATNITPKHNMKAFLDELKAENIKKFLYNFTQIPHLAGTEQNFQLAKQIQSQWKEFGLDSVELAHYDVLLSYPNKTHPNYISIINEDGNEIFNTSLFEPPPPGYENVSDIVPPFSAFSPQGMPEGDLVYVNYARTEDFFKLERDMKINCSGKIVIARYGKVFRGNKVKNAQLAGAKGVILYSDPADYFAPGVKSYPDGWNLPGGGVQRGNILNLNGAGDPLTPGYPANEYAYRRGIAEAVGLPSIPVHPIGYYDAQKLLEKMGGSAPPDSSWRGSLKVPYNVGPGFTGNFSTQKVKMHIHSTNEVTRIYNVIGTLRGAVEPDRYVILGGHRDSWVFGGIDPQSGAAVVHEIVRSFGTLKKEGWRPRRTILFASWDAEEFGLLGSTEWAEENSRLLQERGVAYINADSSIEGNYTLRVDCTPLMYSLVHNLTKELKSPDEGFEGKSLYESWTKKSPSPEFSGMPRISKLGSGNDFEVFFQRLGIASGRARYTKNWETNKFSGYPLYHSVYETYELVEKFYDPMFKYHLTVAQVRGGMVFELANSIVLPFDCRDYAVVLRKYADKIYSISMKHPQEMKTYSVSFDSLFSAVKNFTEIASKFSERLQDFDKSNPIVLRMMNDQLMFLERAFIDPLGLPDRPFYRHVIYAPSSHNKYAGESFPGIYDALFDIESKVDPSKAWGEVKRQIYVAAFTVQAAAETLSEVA

On to `O=C(O)CCc1ccc(O)c(CN(CCN(CC(=O)O)Cc2cc(CCC(=O)NCCCCCC(=O)NCCCC[C@H](NC(=O)N[C@@H](CCC(=O)O)C(=O)O)C(=O)O)ccc2O)CC(=O)O)c1` [PSMA-11], for which the 50% inhibitory concentration (IC50) in series [1] is 14.8 ± 1.2 nM.
Take `O=C([O-])CN(CCN(CC(=O)[O-])Cc1cc(CCC(=O)NCCCCCC(=O)NCCCC[C@H](NC(=O)N[C@@H](CCC(=O)O)C(=O)O)C(=O)O)ccc1[O-])Cc1cc(CCC(=O)O)ccc1[O-].[68Ga+3].[OH3+]` [[^68Ga]Ga-PSMA-11]: the Tumor in series [2] (LNCaP tumor) is given as 2.99 SUV (g/g). Moreover, in series [2], the Adrenals was 3.11 SUV (g/g), the BAT is on record as 0.10 SUV (g/g), the Blood is on record as 0.06 SUV (g/g) and the Brain is on record as 0.01 SUV (g/g). Further, in series [2], the Femur is 0.04 SUV (g/g), the Heart is listed as 0.09 SUV (g/g), the Kidneys is listed as 50.79 SUV (g/g) and the Liver is listed as 0.11 SUV (g/g). In series [2], the Lung is on record as 0.45 SUV (g/g), the Muscle is listed as 0.04 SUV (g/g), the Pancreas is 0.29 SUV (g/g) and the Ratio tumor/muscle was found to be 70.87. Also, in series [2], the Skin is given as 0.09 SUV (g/g), the Spleen is on record as 1.53 SUV (g/g), the Subm. gl. was 0.29 SUV (g/g) and the Testes was 0.22 SUV (g/g). Moreover, in series [2], the WAT is reported as 0.33 SUV (g/g).
